Results reported in paper PMC7547831 (Acta Pharmaceutica Sinica. B, 2020).
Where two headings read alike, the source gives them in different places.

Key:
[1] = LHQW components in human plasma after repeated oral dosing; assay type: in vivo; settings: after repeated oral administration of LHQW capsule, semi-quantitative
[2] = molecular target: T1, ACE2 (Homo sapiens, UniProt Q9BYF1); assay: SPR analysis of affinity to ACE2 recombinant protein; assay type: binding; settings: for Rmax: SPR fit; for χ^2: SPR fit quality; for Kd: SPR, steady-state affinity model (1:1), 0.024 to 50 μmol/L
Target sequence in this assay (Q9BYF1 18-740): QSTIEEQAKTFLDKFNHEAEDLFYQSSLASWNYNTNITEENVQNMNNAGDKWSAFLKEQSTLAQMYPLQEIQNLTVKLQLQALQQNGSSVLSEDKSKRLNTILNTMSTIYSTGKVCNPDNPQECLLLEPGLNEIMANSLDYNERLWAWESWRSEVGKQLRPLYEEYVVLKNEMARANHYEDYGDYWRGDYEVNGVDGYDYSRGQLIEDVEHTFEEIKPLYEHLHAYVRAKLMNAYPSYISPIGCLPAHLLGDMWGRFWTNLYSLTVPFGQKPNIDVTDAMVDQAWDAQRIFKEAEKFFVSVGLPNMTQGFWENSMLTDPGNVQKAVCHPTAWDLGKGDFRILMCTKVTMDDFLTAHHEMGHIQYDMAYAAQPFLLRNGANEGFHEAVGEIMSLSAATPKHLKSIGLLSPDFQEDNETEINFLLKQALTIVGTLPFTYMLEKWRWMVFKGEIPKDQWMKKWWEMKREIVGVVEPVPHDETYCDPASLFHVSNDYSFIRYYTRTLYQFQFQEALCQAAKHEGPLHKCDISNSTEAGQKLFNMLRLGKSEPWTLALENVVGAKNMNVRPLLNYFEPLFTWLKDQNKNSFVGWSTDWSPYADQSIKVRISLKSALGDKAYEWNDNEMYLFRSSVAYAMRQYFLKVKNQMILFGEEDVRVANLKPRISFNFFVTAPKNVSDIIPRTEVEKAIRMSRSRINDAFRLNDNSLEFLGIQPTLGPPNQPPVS

[3] = molecular target: T1, ACE2; assay: Test of ACE2 inhibitory activity; assay type: biochemical
Outline: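 ACE2 inhibition was measured with a commercial inhibitor screening kit following the supplier's instructions. Each data point was run in duplicate and reported as the mean value. IC50 came from nonlinear curve fitting.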
Target sequence in this assay (Q9BYF1 18-805): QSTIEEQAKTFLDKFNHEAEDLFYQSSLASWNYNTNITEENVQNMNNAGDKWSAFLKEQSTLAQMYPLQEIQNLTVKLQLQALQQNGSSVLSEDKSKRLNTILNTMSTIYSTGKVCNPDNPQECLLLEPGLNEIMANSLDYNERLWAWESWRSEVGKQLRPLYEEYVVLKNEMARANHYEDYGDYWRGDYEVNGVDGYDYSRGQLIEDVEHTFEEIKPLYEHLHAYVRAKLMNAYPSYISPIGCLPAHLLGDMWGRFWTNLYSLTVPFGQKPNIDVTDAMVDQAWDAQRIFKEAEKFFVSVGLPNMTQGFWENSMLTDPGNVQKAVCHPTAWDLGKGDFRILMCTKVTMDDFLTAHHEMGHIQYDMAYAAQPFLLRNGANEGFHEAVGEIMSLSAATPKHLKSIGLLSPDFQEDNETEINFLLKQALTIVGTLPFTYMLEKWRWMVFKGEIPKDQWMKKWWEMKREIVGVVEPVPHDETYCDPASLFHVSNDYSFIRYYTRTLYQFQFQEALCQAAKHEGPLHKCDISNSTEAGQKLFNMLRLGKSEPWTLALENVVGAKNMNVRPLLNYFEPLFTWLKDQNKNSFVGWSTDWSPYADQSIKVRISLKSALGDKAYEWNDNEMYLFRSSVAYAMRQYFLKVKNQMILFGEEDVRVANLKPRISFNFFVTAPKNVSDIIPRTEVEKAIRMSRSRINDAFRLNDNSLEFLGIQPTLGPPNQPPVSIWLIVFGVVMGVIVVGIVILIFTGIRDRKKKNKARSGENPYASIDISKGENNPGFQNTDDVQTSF

[4] = molecular target: T1, ACE2; assay: Comprehensive 2D ACE2 column/C18 column/TOFMS biochromatography screening; assay type: binding; settings: urine sample, LHQW extract or standard
Outline: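 Stationary phase: His-tagged recombinant human ACE2 immobilised on MPTS/GMBS-modified silica, confirmed by pronase digestion and anti-ACE2 immunoblot. First dimension was the ACE2 column (10 × 2.0 mm, 5 μm) in 10 mmol/L ammonium acetate at 0.2 mL/min. Retained fractions went by alternating 10-port valve loops to a C18 column (0.1% formic acid/acetonitrile gradient, 0.4 mL/min) and then TOFMS.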
Target sequence in this assay (Q9BYF1 18-740): as the sequence (Q9BYF1 18-740) above

Compound: C=CC1CNC(=S)O1 (racemic) [(R,S)-goitrin]
- Human in vivo exposure (in words) [1]: higher human exposure

Compound: O=C1c2cccc(O)c2C(=O)c2c(O)cc(CO)cc21 [Aloe-emodin (216), Aloe-emodin]
- ACE2 binding ability by SPR (in words) [2]: could also exhibit ACE2 binding activity
- Rmax [2]: 16.120 RU
- χ^2 [2]: 7.720
- ACE2 inhibitory effect (in words) ([3]; ACE2 Inhibitor Screening Kit): no inhibitory effect

Compound: N#C[C@H](O[C@@H]1O[C@H](CO[C@@H]2O[C@H](CO)[C@@H](O)[C@H](O)[C@H]2O)[C@@H](O)[C@H](O)[C@H]1O)c1ccccc1 [Amygdalin (33), Amygdalin]
- Rmax [2]: 6.856 RU
- χ^2 [2]: 0.462
- Retention on ACE2 biochromatography column (potential ACE2 binding) [4]: potential ACE2 binding activity

Compound: Cc1cc(O[C@@H]2OC(CO)[C@@H](O)C(O)C2O)c2c(c1)C(=O)c1cc(O)cc(O)c1C2=O (stereo partly drawn) [Emodin 8-O-β-D-glucoside (195), Emodin 8-O-β-D-glucoside]
- ACE2 binding ability by SPR (in words) [2]: could also exhibit ACE2 binding activity
- Rmax [2]: 16.930 RU
- χ^2 [2]: 3.190
- Kd [2]: 21.3 µM
- IC50 ([3]; read-out: IC50 of ACE2 inhibition, ACE2 Inhibitor Screening Kit): 22.5 µM

Compound: C[C@@H]1O[C@@H](OC[C@H]2O[C@@H](OCCc3ccc(O)c(O)c3)[C@H](O)[C@@H](O)[C@@H]2OC(=O)/C=C/c2ccc(O)c(O)c2)[C@H](O)[C@H](O)[C@H]1O [Forsythoside A (128), Forsythoside A]
- Rmax [2]: 21.490 RU
- χ^2 [2]: 5.280
- Kd [2]: 15.8 µM
- ACE2 inhibitory effect (in words) ([3]; ACE2 Inhibitor Screening Kit): have ACE2 inhibitory effects
- Retention on ACE2 biochromatography column (potential ACE2 binding) [4]: potential ACE2 binding activity
- Human in vivo exposure (in words) [1]: low in vivo exposure

Compound: C[C@@H]1O[C@@H](OC[C@H]2O[C@@H](OCCc3ccc(O)c(O)c3)[C@H](O)[C@@H](OC(=O)/C=C/c3ccc(O)c(O)c3)[C@@H]2O)[C@H](O)[C@H](O)[C@H]1O [Forsythoside I (104), Forsythoside I]
- Rmax [2]: 19.020 RU
- χ^2 [2]: 1.910
- Kd [2]: 18.7 µM
- ACE2 inhibitory effect (in words) ([3]; ACE2 Inhibitor Screening Kit): have ACE2 inhibitory effects
- Retention on ACE2 biochromatography column (potential ACE2 binding) [4]: potential ACE2 binding activity
- Human in vivo exposure (in words) [1]: low in vivo exposure

Compound: CC1(C)[C@@H](O[C@H]2O[C@H](C(=O)O)[C@@H](O)[C@H](O)[C@H]2O[C@@H]2O[C@H](C(=O)O)[C@@H](O)[C@H](O)[C@H]2O)CC[C@]2(C)[C@H]3C(=O)C=C4[C@@H]5C[C@@](C)(C(=O)O)CC[C@]5(C)CC[C@@]4(C)[C@]3(C)CC[C@@H]12 [Glycyrrhizin (222), Glycyrrhizin]
- Rmax [2]: 9.614 RU
- χ^2 [2]: 0.321
- ACE2 inhibitory effect (in words) ([3]; ACE2 Inhibitor Screening Kit, listed as Glycyrrhizin): poor inhibitory effect
- ACE2 inhibitory effect (in words) ([3]; ACE2 Inhibitor Screening Kit, listed as glycyrrhizin): did not show significant peptidase inhibitory effects
- Retention on ACE2 biochromatography column (potential ACE2 binding) [4]: potential ACE2 binding activity
- Human in vivo exposure (in words) [1]: high in vivo exposure concentrations

Compound: CC(C)C[C@H](N[C@@H](Cc1cncn1Cc1cc(Cl)cc(Cl)c1)C(=O)O)C(=O)O [MLN-4760, reference compound]
- IC50 [3]: 0.063 µM
- Retention on ACE2 biochromatography column (potential ACE2 binding) [4]: significant retention

Compound: O=C(/C=C/c1ccc(O)c(O)c1)O[C@@H]1C[C@@](O)(C(=O)O)C[C@@H](O)[C@@H]1O [Neochlorogenic acid (19), Neochlorogenic acid]
- Rmax [2]: 6.894 RU
- χ^2 [2]: 1.260
- Kd [2]: 7.88 µM

Compound: COc1cc(O)c2c(c1)C(=O)c1cc(C)cc(O)c1C2=O [Physcion (230), Physcion]
- ACE2 binding ability by SPR (in words) [2]: could also exhibit ACE2 binding activity
- Rmax [2]: 18.390 RU
- χ^2 [2]: 1.630

Compound: N#C[C@H](O[C@@H]1O[C@H](CO)[C@@H](O)[C@H](O)[C@H]1O)c1ccccc1 [Prunasin (37), Prunasin]
- Rmax [2]: 3.814 RU
- χ^2 [2]: 0.244
- ACE2 inhibitory effect (in words) ([3]; ACE2 Inhibitor Screening Kit): did not show significant peptidase inhibitory effects
- Retention on ACE2 biochromatography column (potential ACE2 binding) [4]: potential ACE2 binding activity

Compound: O=c1c(O)c(-c2ccc(O)c(O)c2)oc2cc(O)cc(O)c12 [Quercetin (190), Quercetin]
- ACE2 binding ability by SPR (in words) [2]: certain binding ability with ACE2
- Rmax [2]: 12.780 RU
- χ^2 [2]: 1.580

Compound: O=C(O)c1cc(O)c2c(c1)C(=O)c1cccc(O)c1C2=O [Rhein (226), Rhein]
- Rmax [2]: 13.200 RU
- χ^2 [2]: 0.669
- IC50 [3]: 18.3 µM
- ACE2 inhibitory effect (in words) ([3]; ACE2 Inhibitor Screening Kit): best ACE2 inhibitory effect
- Retention on ACE2 biochromatography column (potential ACE2 binding) [4]: potential ACE2 binding activity
- Human in vivo exposure (in words) ([1]; listed as Rhein): high exposure in human serum
- Human in vivo exposure (in words) ([1]; listed as rhein): relatively high

Compound: C[C@@H]1O[C@@H](OC[C@H]2O[C@@H](Oc3c(-c4ccc(O)c(O)c4)oc4cc(O)cc(O)c4c3=O)[C@H](O)[C@@H](O)[C@@H]2O)[C@H](O)[C@H](O)[C@H]1O [Rutin (124), Rutin]
- ACE2 binding ability by SPR (in words) [2]: certain binding ability with ACE2
- Rmax [2]: 12.770 RU
- χ^2 [2]: 1.290
- Retention on ACE2 biochromatography column (potential ACE2 binding) [4]: potential ACE2 binding activity

Compound: CN[C@@H](C)[C@H](O)c1ccccc1 [ephedrine]
- Human in vivo exposure (in words) [1]: higher human exposure

Compound: C[C@@H]1O[C@@H](OC[C@H]2O[C@@H](OCCc3ccc(O)c(O)c3)[C@H](O)[C@@H](O)[C@@H]2O)[C@H](O)[C@H](O)[C@H]1O [forsythoside E]
- ACE2 inhibitory effect (in words) ([3]; ACE2 Inhibitor Screening Kit): no ACE2 inhibitory activities

Compound: CN[C@@H](C)[C@@H](O)c1ccccc1 [pseudoephedrine]
- Human in vivo exposure (in words) [1]: higher human exposure

Compound: C[C@@H]1O[C@@H](Oc2c(-c3ccc(O)c(O)c3)oc3cc(O)cc(O)c3c2=O)[C@H](O)[C@H](O)[C@H]1O [quercitrin]
- Human in vivo exposure (in words) [1]: higher human exposure

Compound: OC[C@H]1O[C@@H](OCCc2ccc(O)cc2)[C@H](O)[C@@H](O)[C@@H]1O [salidroside]
- Human in vivo exposure (in words) [1]: higher human exposure

Compound: Forsythoside B [Forsythoside B (125)]
- ACE2 binding ability by SPR (in words) [2]: low binding activity
- Rmax [2]: 10.620 RU
- χ^2 [2]: 0.328
- ACE2 inhibitory effect (in words) ([3]; ACE2 Inhibitor Screening Kit): have ACE2 inhibitory effects

Compound: forsythin
- ACE2 inhibitory effect (in words) ([3]; ACE2 Inhibitor Screening Kit): no ACE2 inhibitory activities
